# Key:
# Type in all cases: functional
# [1] = test system: NCI-H226; test: Growth inhibition of human NCI-H226 cells at 10 uM after 48 hrs by coulter counting; conditions: NCI-H226, 48 h, read-out: GI
# Procedure, shortened: (§1)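 Single-dose primary screen across the full NCI 60-cell-line panel. Stocks were made in DMSO and diluted in PBS to a final DMSO below 1%. Cultures at 6 × 10⁴ cells/ml were run in duplicate wells alongside PBS/DMSO vehicle controls at 37 °C in humidified 5% CO₂. Data were expressed as percent growth of treated cells.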
# [2] = test system: A498; test: Growth inhibition of human A498 cells at 10 uM after 48 hrs by coulter counting; conditions: A498, 48 h, read-out: GI; procedure, shortened: as §1
# [3] = test system: UACC-62; test: Growth inhibition of human UACC62 cells at 10 uM after 48 hrs by coulter counting; conditions: UACC-62, 48 h, read-out: GI
# Procedure, shortened: (§2)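 Single-dose screen in the NCI 60 human tumor cell line panel (nine subpanels). Compounds dissolved in DMSO and diluted in phosphate buffered saline, keeping final DMSO below 1%. Added in duplicate wells to cells at 6 × 10⁴ cells/ml. Controls held PBS and DMSO at matching dilutions. Incubated at 37 °C, humidified, 5% CO₂. Reported as percent growth of treated cells.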
# [4] = test system: SNB-19; test: Growth inhibition of human SNB19 cells at 10 uM after 48 hrs by coulter counting; conditions: SNB-19, 48 h, read-out: GI; procedure, shortened: as §1
# [5] = test system: EKVX; test: Growth inhibition of human EKVX cells at 10 uM after 48 hrs by coulter counting; conditions: read-out: GI; procedure, shortened: as §1
# [6] = test system: ACHN; test: Growth inhibition of human ACHN cells at 10 uM after 48 hrs by coulter counting; conditions: read-out: GI; procedure, shortened: as §1
# [7] = Growth inhibition of human NCI-322M cells at 10 uM after 48 hrs by coulter counting; conditions: read-out: GI; procedure, shortened: as §1
# [8] = test system: HOP-62; test: Growth inhibition of human HOP62 cells at 10 uM after 48 hrs by coulter counting; conditions: HOP-62, 48 h, read-out: GI; procedure, shortened: as §1
# [9] = test system: HT-29; test: Growth inhibition of human HT-29 cells at 10 uM after 48 hrs by coulter counting; conditions: HT-29, 48 h, read-out: GI; procedure, shortened: as §1
# [10] = test system: MCF7; test: Growth inhibition of human MCF7 cells at 10 uM after 48 hrs by coulter counting; conditions: MCF7, 48 h, read-out: GI; procedure, shortened: as §1
# [11] = test system: SF-268; test: Growth inhibition of human SF268 cells at 10 uM after 48 hrs by coulter counting; conditions: SF-268, 48 h, read-out: GI; procedure, shortened: as §1
# [12] = test system: NCI/ADR-RES; test: Growth inhibition of human NCI/ADR-RES cells at 10 uM after 48 hrs by coulter counting; conditions: read-out: GI; procedure, shortened: as §1
# [13] = test system: NCI-H460; test: Growth inhibition of human NCI-H460 cells at 10 uM after 48 hrs by coulter counting; conditions: NCI-H460, 48 h, read-out: GI; procedure, shortened: as §1
# [14] = test system: SK-MEL-2; test: Growth inhibition of human SK-MEL-2 cells at 10 uM after 48 hrs by coulter counting; conditions: SK-MEL-2, 48 h, read-out: GI; procedure, shortened: as §1
# [15] = test system: CCRF-CEM; test: Growth inhibition of human CCRF-CEM cells at 10 uM after 48 hrs by coulter counting; conditions: read-out: GI; procedure, shortened: as §1
# [16] = test system: M14; test: Growth inhibition of human M14 cells at 10 uM after 48 hrs by coulter counting; conditions: M14, 48 h, read-out: GI; procedure, shortened: as §1
# [17] = test system: SN12C; test: Growth inhibition of human SN12C cells at 10 uM after 48 hrs by coulter counting; conditions: read-out: GI; procedure, shortened: as §1
# [18] = test system: K562; test: Growth inhibition of human K562 cells at 10 uM after 48 hrs by coulter counting; conditions: K562, 48 h, read-out: GI; procedure, shortened: as §1
# [19] = test system: TK-10; test: Growth inhibition of human TK10 cells at 10 uM after 48 hrs by coulter counting; conditions: TK-10, 48 h, read-out: GI; procedure, shortened: as §2
# [20] = test system: T47D; test: Growth inhibition of human T47D cells at 10 uM after 48 hrs by coulter counting; conditions: read-out: GI; procedure, shortened: as §2
# [21] = test system: UO-31; test: Growth inhibition of human UO31 cells at 10 uM after 48 hrs by coulter counting; conditions: UO-31, 48 h, read-out: GI; procedure, shortened: as §2
# [22] = test system: 786-0; test: Growth inhibition of human 786-0 cells at 10 uM after 48 hrs by coulter counting; conditions: 786-0, 48 h, read-out: GI; procedure, shortened: as §1
# [23] = test system: SK-MEL-5; test: Growth inhibition of human SK-MEL-5 cells at 10 uM after 48 hrs by coulter counting; conditions: SK-MEL-5, 48 h, read-out: GI; procedure, shortened: as §1
# [24] = test system: OVCAR-8; test: Growth inhibition of human OVCAR8 cells at 10 uM after 48 hrs by coulter counting; conditions: OVCAR-8, 48 h, read-out: GI; procedure, shortened: as §1
# [25] = test system: NCI-H23; test: Growth inhibition of human NCI-H23 cells at 10 uM after 48 hrs by coulter counting; conditions: NCI-H23, 48 h, read-out: GI; procedure, shortened: as §1
# [26] = test system: SNB-75; test: Growth inhibition of human SNB75 cells at 10 uM after 48 hrs by coulter counting; conditions: SNB-75, 48 h, read-out: GI; procedure, shortened: as §1
# [27] = test system: U-251; test: Growth inhibition of human U251 cells at 10 uM after 48 hrs by coulter counting; conditions: U-251, 48 h, read-out: GI; procedure, shortened: as §2
# [28] = test system: DU-145; test: Growth inhibition of human DU145 cells at 10 uM after 48 hrs by coulter counting; conditions: DU-145, 48 h, read-out: GI; procedure, shortened: as §1
# [29] = test system: NCI-H522; test: Growth inhibition of human NCI-H522 cells at 10 uM after 48 hrs by coulter counting; conditions: NCI-H522, 48 h, read-out: GI; procedure, shortened: as §1
# [30] = test system: HL-60(TB); test: Growth inhibition of human HL-60(TB) cells at 10 uM after 48 hrs by coulter counting; conditions: HL-60, 48 h, read-out: GI
# Procedure, shortened: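 Test compound was dissolved in DMSO and diluted in phosphate-buffered saline to a final DMSO level below 1%. Dilutions were plated in duplicate with cell culture at 6 × 10⁴ cells/ml. Vehicle controls held PBS and DMSO at matching dilutions. Incubation was at 37 °C, humidified, under 5% CO₂. Data were reported as percent growth of treated cells.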
# [31] = test system: SK-MEL-28; test: Growth inhibition of human SK-MEL-28 cells at 10 uM after 48 hrs by coulter counting; conditions: SK-MEL-28, 48 h, read-out: GI; procedure, shortened: as §1
# [32] = test system: UACC-257; test: Growth inhibition of human UACC257 cells at 10 uM after 48 hrs by coulter counting; conditions: UACC-257, 48 h, read-out: GI; procedure, shortened: as §2
# [33] = test system: MOLT-4; test: Growth inhibition of human MOLT4 cells at 10 uM after 48 hrs by coulter counting; conditions: MOLT-4, 48 h, read-out: GI; procedure, shortened: as §1
# [34] = test system: MDA-MB-435; test: Growth inhibition of human MDA-MB-435 cells at 10 uM after 48 hrs by coulter counting; conditions: MDA-MB-435, 48 h, read-out: GI; procedure, shortened: as §1
# [35] = test system: LOX IMVI; test: Growth inhibition of human LOXIMVI cells at 10 uM after 48 hrs by coulter counting; conditions: read-out: GI; procedure, shortened: as §1
# [36] = test system: BT-549; test: Growth inhibition of human BT549 cells at 10 uM after 48 hrs by coulter counting; conditions: BT-549, 48 h, read-out: GI; procedure, shortened: as §1
# [37] = test system: HCT-15; test: Growth inhibition of human HCT15 cells at 10 uM after 48 hrs by coulter counting; conditions: HCT-15, 48 h, read-out: GI; procedure, shortened: as §1
# [38] = test system: KM12; test: Growth inhibition of human KM12 cells at 10 uM after 48 hrs by coulter counting; conditions: KM12, 48 h, read-out: GI; procedure, shortened: as §1
# [39] = test system: CAKI-1; test: Growth inhibition of human Caki1 cells at 10 uM after 48 hrs by coulter counting; conditions: CAKI-1, 48 h, read-out: GI; procedure, shortened: as §1
# [40] = test system: HCT-116; test: Growth inhibition of human HCT116 cells at 10 uM after 48 hrs by coulter counting; conditions: HCT-116, 48 h, read-out: GI; procedure, shortened: as §1
# [41] = test system: A549; test: Growth inhibition of human A549 cells at 10 uM after 48 hrs by coulter counting; conditions: A549, 48 h, read-out: GI; procedure, shortened: as §1
# [42] = test system: RPMI-8226; test: Growth inhibition of human RPMI8226 cells at 10 uM after 48 hrs by coulter counting; conditions: RPMI-8226, 48 h, read-out: GI; procedure, shortened: as §1
# [43] = test system: SF-295; test: Growth inhibition of human SF295 cells at 10 uM after 48 hrs by coulter counting; conditions: SF-295, 48 h, read-out: GI; procedure, shortened: as §1
structure (smiles),measurement,setting,value
CCN1CC2=C(N=C3SC=C(C)N3C2c2ccc(OC)cc2)/C(=C/c2ccc(OC)cc2)C1 (stereo not drawn),inhibition of growth at 10 µM,[1],> 10%
same,inhibition of growth at 10 µM,[2],> 10%
same,inhibition of growth at 10 µM,[3],> 10%
same,inhibition of growth at 10 µM,[4],> 10%
same,inhibition of growth at 10 µM,[5],> 10%
same,inhibition of growth at 10 µM,[6],> 10%
same,inhibition of growth at 10 µM,[7],> 10%
same,inhibition of growth at 10 µM,[8],> 10%
same,inhibition of growth at 10 µM,[9],> 10%
same,inhibition of growth at 10 µM,[10],> 10%
same,inhibition of growth at 10 µM,[11],> 10%
same,inhibition of growth at 10 µM,[12],> 10%
same,inhibition of growth at 10 µM,[13],> 10%
same,inhibition of growth at 10 µM,[14],> 10%
same,inhibition of growth at 10 µM,[15],> 10%
same,inhibition of growth at 10 µM,[16],> 10%
same,inhibition of growth at 10 µM,[17],> 10%
same,inhibition of growth at 10 µM,[18],> 10%
same,inhibition of growth at 10 µM,[19],> 10%
same,inhibition of growth at 10 µM,[20],> 10%
same,inhibition of growth at 10 µM,[21],35.5%
same,inhibition of growth at 10 µM,[22],> 10%
same,inhibition of growth at 10 µM,[23],> 10%
same,inhibition of growth at 10 µM,[24],> 10%
same,inhibition of growth at 10 µM,[25],> 10%
same,inhibition of growth at 10 µM,[26],12.5%
same,inhibition of growth at 10 µM,[27],> 10%
same,inhibition of growth at 10 µM,[28],> 10%
same,inhibition of growth at 10 µM,[29],> 10%
same,inhibition of growth at 10 µM,[30],> 10%
same,inhibition of growth at 10 µM,[31],> 10%
same,inhibition of growth at 10 µM,[32],> 10%
same,inhibition of growth at 10 µM,[33],> 10%
same,inhibition of growth at 10 µM,[34],> 10%
same,inhibition of growth at 10 µM,[35],> 10%
same,inhibition of growth at 10 µM,[36],> 10%
same,inhibition of growth at 10 µM,[37],> 10%
same,inhibition of growth at 10 µM,[38],> 10%
same,inhibition of growth at 10 µM,[39],> 10%
same,inhibition of growth at 10 µM,[40],> 10%
same,inhibition of growth at 10 µM,[41],> 10%
same,inhibition of growth at 10 µM,[42],> 10%
same,inhibition of growth at 10 µM,[43],> 10%

# Reference: ChEMBL document CHEMBL1926614, “Substituted thiazoles V. synthesis and antitumor activity of novel thiazolo[2,3-b]quinazoline and pyrido[4,3-d]thiazolo[3,2-a]pyrimidine analogues” (2012)
